In ChEMBL document CHEMBL5712918, “Targeting methyltransferase PRMT5 retards the carcinogenesis and metastasis of HNSCC via epigenetically inhibiting Twist1 transcription” (Neoplasia, 2020):
Active and inactive are the calls of the source. The calls are words filed in the database; no cut-off is given here.

Experiments:
[1] = target: Protein arginine N-methyltransferase 5 (Homo sapiens) (UniProt O14744); assay: Inhibition of PRMT5 in human HSC-6 cells assessed as reduction in H3R8me2 protein expression at 10 uM incubated for 4 days by western blot analysis; format: cell-based; settings: time 4.0 day
[2] = target: Protein arginine N-methyltransferase 5 (Homo sapiens) (UniProt O14744); assay: Inhibition of PRMT5 in human HSC-6 cells assessed as reduction in H3R2me2 protein expression at 10 uM incubated for 4 days by western blot analysis; format: cell-based; settings: time 4.0 day
[3] = target: Protein arginine N-methyltransferase 5 (Homo sapiens) (UniProt O14744); assay: Inhibition of PRMT5 in human HSC-6 cells assessed as increase in E-cadherin protein expression level at 10 uM incubated for 4 days by western blot analysis; format: cell-based; settings: time 4.0 day
Summary of the method: (§1)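 HSC6 or SCC25 cells treated with 10 μM for 4 days. E-cadherin, N-cadherin and Twist1 proteins detected by immunoblot.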

[4] = system: Rattus norvegicus; assay: Antitumor activity against 4-Nitroquinoline-1-Oxide induced cancer Sprague-Dawley rat carcinogenic model assessed as cancer area of tongue tissue at 30 mg/kg, iv administered on week 12 and measured on week 22 (reference value: 80%); format: functional; settings: time 10 weeks
[5] = system: SCC-25; assay: Anti-invasive activity against human SCC-25 cells assessed as reduction in cell invasion at 10 uM for 4 days by transwell assay; format: functional, cell-based; settings: time 4.0 day
Summary of the method: (§2)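 Transwell migration and invasion with 8-μm pore inserts. HSC6 or SCC25 cells, including lines stably overexpressing Flag-Twist1, treated at 10 μM for 4 days. Mean ± SD of three independent experiments, one-way ANOVA.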

[6] = target: Protein arginine N-methyltransferase 5 (Homo sapiens) (UniProt O14744); assay: Inhibition of PRMT5 in human SCC-25 cells assessed as reduction in set1 occupancy in Twist1 promoter region at 10 uM incubated for 4 days by Chip-qPCR analysis; format: cell-based; settings: time 4.0 day
Summary of the method: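 SCC25 cells exposed to inhibitor at 10 μM for 4 days. ChIP used a commercial kit with anti-WDR5 or anti-Set1 (1:50), and binding at the Twist1 promoter was quantified by qPCR. Mean ± SD of three independent experiments, Student's t test.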

[7] = target: Protein arginine N-methyltransferase 5 (Homo sapiens) (UniProt O14744); assay: Inhibition of PRMT5 in human HSC-6 cells assessed as reduction in Twist1 protein expression at 10 uM incubated for 4 days by western blot analysis; format: cell-based; settings: time 4.0 day; summary of the method: as §1
[8] = system: HSC-6; assay: Anti-invasive activity against human HSC-6 cells assessed as reduction in cell invasion after 48 hrs incubated for 48 hrs by transwell assay; format: functional, cell-based
[9] = target: Protein arginine N-methyltransferase 5 (Homo sapiens) (UniProt O14744); assay: Inhibition of PRMT5 in human HSC-6 cells assessed as reduction in H4R3me2 protein expression at 10 uM incubated for 4 days by western blot analysis; format: cell-based; settings: time 4.0 day
[10] = system: HSC-6; assay: Anti-invasive activity against human HSC-6 cells assessed as reduction in cell invasion at 10 uM for 4 days by transwell assay; format: functional, cell-based; settings: time 4.0 day; summary of the method: as §2
[11] = target: Protein arginine N-methyltransferase 5 (Homo sapiens) (UniProt O14744); assay: Inhibition of PRMT5 in human HSC-6 cells over expressing Twist1 assessed as increase in N-cadherin protein level at 10 uM incubated for 4 days by immunoblot analysis; format: cell-based; settings: time 4.0 day
Summary of the method: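 HSC6 cells stably overexpressing Flag-Twist1, with or without 10 μM for 4 days. Twist1, N-cadherin and E-cadherin proteins detected by immunoblot.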

[12] = Toxicity in BALB/c nude mouse xenografted with human tongue squamous carcinoma cells assessed as effect on liver morphology at 30 mg/kg; format: organism-based; settings: in vivo
[13] = system: SCC-25; assay: Antimigratory activity against human SCC-25 cells assessed as reduction in cell migration after 48 hrs incubated for 48 hrs by transwell assay; format: functional, cell-based
[14] = system: Squamous carcinoma cell line; assay: Antitumor activity against human squamous carcinoma cells in BALB/c nude PDX xenograft mouse assessed as tumor volume at 30 mg/kg; format: functional, organism-based
Summary of the method: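 PDX: tongue squamous carcinoma tissue minced into 1∼2 mm3 pieces and passaged in BALB/c nude mice. P2 tissue implanted subcutaneously into 4-week-old mice, randomised at 50 mm3 tumour size to control or 30 mg/kg (n = 6 each). Volume change followed, and Ki-67 IHC quantified. Mean ± SD, Student's t test.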

[15] = target: Protein arginine N-methyltransferase 5 (Homo sapiens) (UniProt O14744); assay: Inhibition of PRMT5 in human SCC-25 cells assessed as reduction in Twist1 mRNA expression at 10 uM incubated for 4 days by RT-qPCR analysis; format: cell-based; settings: time 4.0 day
Summary of the method: (§3)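 HSC6 or SCC25 cells exposed to 10 μM for 4 days. Twist1 mRNA measured by quantitative RT-PCR. Mean ± SD of three independent experiments, Student's t test.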

[16] = target: Protein arginine N-methyltransferase 5 (Homo sapiens) (UniProt O14744); assay: Inhibition of PRMT5 in human SCC-25 cells assessed as reduction in H3R8me2 protein expression at 10 uM incubated for 4 days by western blot analysis; format: cell-based; settings: time 4.0 day
[17] = system: SCC-25; assay: Antimigratory activity against human SCC-25 cells assessed as reduction in cell migration at 10 uM for 4 days by transwell assay; format: functional, cell-based; settings: time 4.0 day; summary of the method: as §2
[18] = system: HSC-6; assay: Antiproliferative activity against human HSC-6 cells assessed as reduction in cell vaibility at 1 to 10 uM by CCK-8 assay; format: functional, cell-based; settings: dose 1-10 µM
Summary of the method: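 Proliferation of HSC6 and SCC25 cells read by CCK-8 conversion. Mean ± SD of three independent experiments, Student's t test.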

[19] = system: HSC-6; assay: Antitumor activity against human HSC-6 cells xenografted in BALB/c nude mouse model of orthotopic tumor assessed as as reduction in distant metastasis in lung at 30 mg/kg by H and E analysis; format: functional, organism-based
[20] = system: Rattus norvegicus; assay: Antitumor activity against 4-Nitroquinoline-1-Oxide induced cancer Sprague-Dawley rat carcinogenic model assessed as dysplasia area of tongue tissue at 30 mg/kg, iv administered on week 12 and measured on week 22 (reference value: 13.3%); format: functional; settings: time 10 weeks
[21] = target: Protein arginine N-methyltransferase 5 (Homo sapiens) (UniProt O14744); assay: Inhibition of PRMT5 in human SCC-25 cells over expressing Twist1 assessed as increase in N-cadherin protein level at 10 uM incubated for 4 days by immunoblot analysis; format: cell-based; settings: time 4.0 day
Summary of the method: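 SCC25 cells stably overexpressing Flag-tagged Twist1 were treated with or without 10 μM inhibitor for 4 days, then immunoblotted for Twist1, N-cadherin and E-cadherin.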

[22] = target: Protein arginine N-methyltransferase 5 (Homo sapiens) (UniProt O14744); assay: Inhibition of PRMT5 in human HSC-6 cells assessed as reduction in set1 occupancy in Twist1 promoter region at 10 uM incubated for 4 days by Chip-qPCR analysis; format: cell-based; settings: time 4.0 day
Summary of the method: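 ChIP-qPCR at the Twist1 promoter after 4 days at 10 μM in HSC6 or SCC25 cells. Antibody ratios: H3R2me2s 1:100, H4R3me2s 1:100, WDR5 1:50, Set1 1:50; ChIP assay kit protocol. Mean ± SD of three independent experiments, Student's t test.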

[23] = target: Protein arginine N-methyltransferase 5 (Homo sapiens) (UniProt O14744); assay: Inhibition of PRMT5 in human HSC-6 cells assessed as increase in E-cadherin protein expression level at 10 uM incubated for 4 days by western blot analysis; settings: time 4.0 day
[24] = system: HSC-6; assay: Antitumor activity against human HSC-6 cells xenografted in BALB/c nude mouse assessed as reduction in number of Twist1 positive cells at 30 mg/kg by IHC staining; format: functional, organism-based
Summary of the method: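 HSC6 subcutaneous xenograft: 6 × 10^7 cells into the back of 4-week-old BALB/c nude mice, dosed at 15 or 30 mg/kg. IHC with Ki67 1:400 or Twist1 1:250. Percent positive cells from 5 random fields per sample. Student's t test; Twist1 groups n = 6/6.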

[25] = target: Protein arginine N-methyltransferase 5 (Homo sapiens) (UniProt O14744); assay: Inhibition of PRMT5 in human SCC-25 cells assessed as reduction in Twist1 protein expression at 10 uM incubated for 4 days by western blot analysis; format: cell-based; settings: time 4.0 day; summary of the method: as §1
[26] = target: Protein arginine N-methyltransferase 5 (Homo sapiens) (UniProt O14744); assay: Inhibition of PRMT5 in human HSC-6 cells assessed as reduction in Twist1 mRNA expression at 10 uM incubated for 4 days by RT-qPCR analysis; format: cell-based; settings: time 4.0 day; summary of the method: as §3

Sequence of Protein arginine N-methyltransferase 5 (Homo sapiens) (O14744 whole entry): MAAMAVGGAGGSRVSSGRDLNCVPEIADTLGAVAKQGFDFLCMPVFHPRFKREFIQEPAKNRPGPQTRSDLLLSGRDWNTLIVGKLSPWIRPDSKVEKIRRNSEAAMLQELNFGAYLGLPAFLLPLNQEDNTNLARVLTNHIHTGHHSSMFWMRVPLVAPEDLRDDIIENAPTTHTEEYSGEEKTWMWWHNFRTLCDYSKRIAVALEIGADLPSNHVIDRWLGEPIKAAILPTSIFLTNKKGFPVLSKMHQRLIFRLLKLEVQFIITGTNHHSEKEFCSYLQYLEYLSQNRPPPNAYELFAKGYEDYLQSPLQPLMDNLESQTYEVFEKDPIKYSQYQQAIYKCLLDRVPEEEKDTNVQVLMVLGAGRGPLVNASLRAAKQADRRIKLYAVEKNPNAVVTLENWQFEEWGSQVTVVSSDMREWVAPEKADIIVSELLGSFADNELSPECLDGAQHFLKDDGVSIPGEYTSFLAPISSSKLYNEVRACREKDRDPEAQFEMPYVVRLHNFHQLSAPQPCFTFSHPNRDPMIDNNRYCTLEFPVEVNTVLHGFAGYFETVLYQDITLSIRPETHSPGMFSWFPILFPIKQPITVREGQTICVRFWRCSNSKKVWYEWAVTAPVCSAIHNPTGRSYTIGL

O=C(NC[C@H](O)CN1CCc2ccccc2C1)c1cc(NC2COC2)ncn1
inhibition [1]: Active | inhibition [2]: Active | inhibition [3]: Active | Activity [4]: 46.2% | Activity [5]: Active | inhibition [6]: Active | inhibition [7]: Active | Activity [8]: Active | inhibition [9]: Active | Activity [10]: Active | inhibition [11]: inactive | Activity [12]: Non-Toxic | Activity [13]: Active | Activity [14]: Active | inhibition [15]: Active | inhibition [16]: Active | Activity [17]: Active | Activity [18]: Active | Activity [19]: Active | Activity [20]: 15.4% | inhibition [21]: inactive | inhibition [22]: Active | inhibition [23]: Active | Activity [24]: Active | inhibition [25]: Active | inhibition [26]: Active
